From ChEMBL document CHEMBL1122037, “Use of adenine nucleotide derivatives to assess the potential of exo-active-site-directed reagents as species- or isozyme-specific enzyme inactivators. 4. Interactions of adenosine 5'-triphosphate derivatives with adenylate kinases from Escherichia coli and rat tissues” (J Med Chem, 1982)
Where “and” joins values, the source holds several entries; their conditions need not be identical. Equal values may be shown once.

What was measured:
Escherichia coli [1] = test: Ability to inhibit Escherichia coli adenylate kinase II, activity expressed as Maximum velocity; assay type: ADME; settings: in vitro
Outline: (§1)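 Coupled spectrophotometric assay (pyruvate kinase/lactate dehydrogenase, NADH oxidation) in 0.1 M Tris-HCl pH 7.6 with 2 mM MgSO4, 0.12 M KCl, 0.31 mM PEP, 0.38 mM NADH and 0.25 mM AMP. Derivatives were added as 1:1 Mg complexes. KM was obtained from linear Lineweaver-Burk plots using five or more substrate levels spanning 0.5–4.0 × KM. Inhibition was typed as competitive or noncompetitive versus ATP.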

Rattus norvegicus [2] = species on record: Rattus norvegicus; test: Ability to inhibit rat adenylate kinase II, activity expressed as Maximum velocity; assay type: ADME; outline: as §1
[3] = target: GTP:AMP phosphotransferase AK3, mitochondrial (Rattus norvegicus, UniProt P29411); test: Ability to inhibit rat adenylate kinase III, activity expressed as Inhibition constant; Competitive inhibition; outline: as §1
Escherichia coli [4] = test: Ability inactivate Escherichia coli adenylate kinase was determined, after exposing enzyme to mM levels of MgATP at pH 7.6
Outline: (§2)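 E. coli B enzyme, partially purified 27-fold (fraction IV), exposed 6 h at 22 °C, pH 7.6, to the Mg2+ 1:1 complex of the ATP derivative in the Tris/MgSO4/KCl reaction buffer, with or without MgATP. Aliquots withdrawn at intervals and assayed spectrophotometrically with 1 mM ATP. Activity was compared with controls lacking the derivative. Read-out is % inactivation after 6 h.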

Rattus norvegicus [5] = species on record: Rattus norvegicus; test: Ability to inhibit rat adenylate kinase III, activity expressed as Maximum velocity; assay type: ADME; settings: in vitro; outline: as §1
Escherichia coli [6] = test: Ability to inhibit Escherichia coli adenylate kinase II activity expressed as Maximum velocity; assay type: ADME
Outline: (§3)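 E. coli B adenylate kinase, partially purified 27-fold (streptomycin, ammonium sulfate fractionation, DEAE-cellulose; fraction IV). ATP derivatives tested as 1:1 Mg²⁺ complexes as phosphate donor. Coupled PK/LDH NADH-oxidation spectrophotometric assay in 0.1 M Tris-HCl pH 7.6 with 2 mM MgSO₄, 0.12 M KCl, 0.31 mM PEP, 0.38 mM NADH and 0.25 mM AMP. Constants came from linear Lineweaver-Burk plots of initial velocity, using ≥5 substrate levels across 0.5–4.0 × KM.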

[7] = target: Adenylate kinase 2, mitochondrial (Rattus norvegicus, UniProt P29410); test: Ability to inhibit rat adenylate kinase II, activity expressed as Inhibition constant; outline: as §1
[8] = target: Adenylate kinase (Escherichia coli) (UniProt P69441); test: Ability of the 9 mM compound to inactivate adenylate kinase was determined, after exposing enzyme to 0 mM levels of MgATP in 6 h at 22 degree C
[9] = target: Adenylate kinase (Escherichia coli) (UniProt P69441); test: Ability to inhibit Escherichia coli adenylate kinase II activity expressed as half maximal velocity
Escherichia coli [10] = test: Ability to inactivate Escherichia coli adenylate kinase after exposing enzyme to 0 mM levels of MgATP at concentration of 8.1 mM, pH 7.6; outline: as §2
[11] = tested on: Adenylate kinase, muscle isozyme (Rattus norvegicus); test: Ability of the 1.14 mM compound to inactivate rat muscle adenylate kinase was determined, after exposing enzyme to 0 mM levels of MgATP, activity expressed as percent loss of inactivation
Escherichia coli [12] = test: Ability to inactivate adenylate kinase was determined, after exposing enzyme to mM levels of MgATP at pH 7.6 at a concentration of 9.7; outline: as §2
Rattus norvegicus [13] = species on record: Rattus norvegicus; test: Ability of to inactivate rat muscle adenylate kinase was determined activity expresses as Percent loss of inactivation
Outline: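 Rat muscle enzyme preincubated at 22 °C with the 1:1 Mg2+ complex of the derivative, alone or with added AMP or ATP. Aliquots were assayed at intervals in the coupled system containing 1 mM ATP, alongside controls lacking the derivative. Half-time of inactivation was taken from pseudo-first-order plots, or % activity loss at 5–6 h was reported.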

Escherichia coli [14] = test: Ability to inactivate adenylate kinase was determined, after exposing enzyme to mM levels of MgATP at pH 7.6 at a concentration of 9.9; outline: as §2
Escherichia coli [15] = test: Ability to inactivate adenylate kinase was determined, after exposing enzyme to mM levels of MgATP at pH 7.6 at a concentration of 26.0; outline: as §2
[16] = target: Adenylate kinase 2, mitochondrial (Rattus norvegicus) (UniProt P29410); test: Ability to inhibit rat adenylate kinase II, […]
Outline: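 Rat adenylate kinase isozyme II. ATP derivatives were used as 1:1 Mg²⁺ complexes and varied against ATP as phosphate donor. Coupled PK/LDH NADH-oxidation spectrophotometric assay in 0.1 M Tris-HCl pH 7.6 with 2 mM MgSO₄, 0.12 M KCl, 0.31 mM PEP, 0.38 mM NADH and 0.25 mM AMP. Inhibition type was assigned as competitive or noncompetitive with respect to ATP from initial-velocity kinetics.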

Escherichia coli [17] = test: Ability to inhibit Escherichia coli adenylate kinase II activity expressed as half maximal velocity; assay type: ADME, organism-based; settings: in vivo; outline: as §3
Rattus norvegicus [18] = species on record: Rattus norvegicus; test: Ability to inhibit rat adenylate kinase III, activity expressed as half-maximal velocity; assay type: ADME; outline: as §1
Rattus norvegicus [19] = species on record: Rattus norvegicus; test: Ability to inhibit rat adenylate kinase II, activity expressed as half-maximal velocity; assay type: ADME; settings: in vitro; outline: as §1

## CN(CCCN(C)C(=O)CCCCNc1ncnc2c1ncn2[C@@H]1O[C@H](COP(=O)(O)OP(=O)(O)OP(=O)(O)O)[C@@H](O)[C@H]1O)C(=O)CCCCNC(=O)OCc1ccccc1
Escherichia coli [1]
  Vmax: 0%

## CN(CCCCN(C)c1ncnc2c1ncn2[C@@H]1O[C@H](COP(=O)(O)OP(=O)(O)OP(=O)(O)O)[C@@H](O)[C@H]1O)C(=O)CCCCCCNC(=O)CI
Rattus norvegicus [2]
  Vmax: 0%
[3]
  Ki: 2.1 mM
Escherichia coli [4]
  Inactivation: 2%
Rattus norvegicus [5]
  Vmax: 0%
Escherichia coli [6]
  Vmax: 0%
[7]
  Ki: 1.6 mM

## O=C(CI)NCCCCNc1ncnc2c1ncn2[C@@H]1O[C@H](COP(=O)(O)OP(=O)(O)OP(=O)(O)O)[C@@H](O)[C@H]1O
[8]
  Inactivation: 2%

## CN(CCCCCCN(C)c1ncnc2c1ncn2[C@@H]1O[C@H](COP(=O)(O)OP(=O)(O)OP(=O)(O)O)[C@@H](O)[C@H]1O)C(=O)CCCCCCNC(=O)CI
Rattus norvegicus [2]
  Vmax: 0%
[9]
  Inactivation: 0%
[3]
  Ki: 2.2 mM
Rattus norvegicus [5]
  Vmax: 0%
[7]
  Ki: 1.8 mM

## Nc1ncnc2c1nc(NCCCCCCNC(=O)CI)n2[C@@H]1O[C@H](COP(=O)(O)OP(=O)(O)OP(=O)(O)O)[C@@H](O)[C@H]1O
[7]
  Ki: 0.3 mM

## O=C(CI)NCCCCCCC(=O)NCCCCCCNc1ncnc2c1ncn2[C@@H]1O[C@H](COP(=O)(O)OP(=O)(O)OP(=O)(O)O)[C@@H](O)[C@H]1O
Escherichia coli [10]
  Inactivation: 4%

## CC(=O)NCCCCCCNc1nc2c(N)ncnc2n1C1O[C@H](COP(=O)(O)OP(=O)(O)OP(=O)(O)O)[C@@H](O)[C@H]1O (stereo partly drawn)
Escherichia coli [1]
  Vmax: 0%

## CC(=O)NCCCCCCCCNc1ncnc2c1ncn2C1O[C@H](COP(=O)(O)O)[C@@H](O)[C@H]1O (stereo partly drawn)
[11]
  Loss of inactivation: 0%

## O=C(CI)NCCCCCCNc1ncnc2c1ncn2[C@@H]1O[C@H](COP(=O)(O)OP(=O)(O)OP(=O)(O)O)[C@@H](O)[C@H]1O
Escherichia coli [12]
  Inactivation: 25%
Rattus norvegicus [13]
  Loss of inactivation: 8%
Escherichia coli [14]
  Inactivation: 25%
Escherichia coli [15]
  Inactivation: 46% and 47%

## NC(=O)CI
[16]
  Loss of inactivation: 0%

## Nc1ncnc2c1ncn2[C@@H]1O[C@H](COP(=O)(O)OP(=O)(O)OP(=O)(O)O)[C@@H](O)[C@H]1O [ADENOSINE TRIPHOSPHATE]
Rattus norvegicus [2]
  Vmax: 100%
Escherichia coli [17]
  Km: 60 µM
Rattus norvegicus [18]
  Km: 90 µM
Rattus norvegicus [5]
  Vmax: 100%
Escherichia coli [6]
  Vmax: 100%
Rattus norvegicus [19]
  Km: 90 µM
